ChEMBL document CHEMBL3124843, “Synthesis, cytostatic, antimicrobial, and anti-HCV activity of 6-substituted 7-(het)aryl-7-deazapurine ribonucleosides” (J Med Chem, 2014)
The source made the active and inactive calls. No rule for the calls is given here.

Tests used:
BJ = assay: Cytostatic activity against human BJ cells after 72 hrs by MTT assay; format: ADME, cell-based
How it was run: (§1)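 IC50 is the concentration that cuts cell growth by 50%, read by quantitative metabolic MTT staining after a 3-day treatment. The resistant sublines were made by raising the concentration of the cytotoxic drug step by step. CEM-DNR-bulk (daunorubicin-selected) stably overexpresses mrp-1. K562-TAX (paclitaxel-selected) expresses only mdr-1. HCT116p53−/− carries null p53 alleles. BJ and MRC-5 are nonmalignant fibroblasts.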

Staphylococcus aureus [1] = assay: Antibacterial activity against methicillin-resistant Staphylococcus aureus MRSA 4591 after 24 hrs; format: functional, organism-based
[2] = tested on: Staphylococcus haemolyticus; assay: Antibacterial activity against methicillin-resistant Staphylococcus haemolyticus A/16568 after 24 hrs; format: functional, organism-based
Candida albicans = assay: Antifungal activity against Candida albicans after 48 hrs; format: functional, organism-based
CCRF-CEM = assay: Cytostatic activity against human CCRF-CEM cells after 72 hrs by MTT assay; format: functional, cell-based; how it was run: as §1
MRC5 = assay: Cytostatic activity against human MRC5 cells after 72 hrs by MTT assay; format: ADME, cell-based; conditions: MRC5, 72 h; how it was run: as §1
HCT-116 [3] = assay: Cytostatic activity against human HCT116 cells after 72 hrs by MTT assay; format: functional, cell-based; conditions: HCT-116, 72 h; how it was run: as §1
Pseudomonas aeruginosa [4] = assay: Antibacterial activity against multi-resistant Pseudomonas aeruginosa A/16575 after 24 hrs; format: functional, organism-based
K562 [5] = assay: Cytostatic activity against human K562 cells after 72 hrs by MTT assay; format: functional, cell-based; conditions: K562, 72 h; how it was run: as §1
[6] = Cytotoxicity against human HuH7 cells infected with Hepatitis C virus subtype 2a; format: cell-based, Huh-7
Candida tropicalis = assay: Antifungal activity against Candida tropicalis after 48 hrs; format: functional, organism-based
[7] = Antiproliferative activity against human HeLaS3 cells after 72 hrs by XTT assay; format: functional, cell-based; conditions: HeLa S3, 72 h
How it was run: (§2)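 Antiproliferative test on HL-60 promyelocytic leukemia and HeLa S3 cervical carcinoma cells growing in liquid suspension.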

HL-60 = assay: Antiproliferative activity against human HL60 cells after 72 hrs by XTT assay; format: functional, cell-based; conditions: HL-60, 72 h; how it was run: as §2
Staphylococcus aureus [8] = assay: Antibacterial activity against Staphylococcus aureus CCM 3953 after 24 hrs; format: functional, organism-based
[9] = Cytotoxicity against human HuH7 cells infected with Hepatitis C virus subtype 1b; format: cell-based, Huh-7
Hepatitis C virus [10] = assay: Antiviral activity against Hepatitis C virus subtype 2a infected in human HuH7 cells; format: functional, organism-based, Hepacivirus hominis; conditions: genotype 2a, Huh-7
Escherichia coli [11] = assay: Antibacterial activity against multi-resistant Escherichia coli C/16702 after 24 hrs; format: functional, organism-based
[12] = Cytostatic activity against human CEM-DNR-bulk cells after 72 hrs by MTT assay; format: functional, cell-based; how it was run: as §1
A549 = assay: Cytostatic activity against human A549 cells after 72 hrs by MTT assay; format: functional, cell-based; conditions: A549, 72 h; how it was run: as §1
Hepatitis C virus [13] = assay: Antiviral activity against Hepatitis C virus subtype 1b infected in human HuH7 cells; format: functional, organism-based, Hepacivirus hominis; conditions: genotype 1b, Huh-7
Candida parapsilosis = assay: Antifungal activity against Candida parapsilosis after 48 hrs; format: functional, organism-based
Pichia kudriavzevii = assay: Antifungal activity against Candida crusei after 48 hrs; format: functional, organism-based
HCT-116 [14] = assay: Cytostatic activity against p53-deficient human HCT116 cells after 72 hrs by MTT assay; format: functional, cell-based; conditions: HCT-116, 72 h; how it was run: as §1
Pseudomonas aeruginosa [15] = assay: Antibacterial activity against Pseudomonas aeruginosa CCM 3955 after 24 hrs; format: functional, organism-based
HepG2 = assay: Antiproliferative activity against human HepG2 cells after 72 hrs by XTT assay; format: functional, cell-based; conditions: HepG2, 72 h
K562 [16] = assay: Cytostatic activity against paclitaxel-resistant human K562 cells after 72 hrs by MTT assay; format: functional, cell-based; conditions: K562, 72 h; how it was run: as §1
Enterococcus faecalis = assay: Antibacterial activity against Enterococcus faecalis CCM 4224 after 24 hrs; format: functional, organism-based
Escherichia coli [17] = assay: Antibacterial activity against Escherichia coli CCM 3954 after 24 hrs; format: functional, organism-based

Cc1ncnc2c1c(-c1cc3ccccc3o1)cn2[C@@H]1O[C@H](CO)[C@@H](O)[C@H]1O
IC50 (BJ): 93.9 µM | Activity (Staphylococcus aureus [1]): inactive | Activity [2]: inactive | Activity (Candida albicans): inactive | IC50 (CCRF-CEM): 17.3 µM | IC50 (MRC5): 84.4 µM | IC50 (HCT-116 [3]): > 20 µM | Activity (Pseudomonas aeruginosa [4]): inactive | IC50 (K562 [5]): 19.5 µM | CC50 [6]: > 44 µM | Activity (Candida tropicalis): inactive | IC50 [7]: > 20 µM | IC50 (HL-60): > 20 µM | Activity (Staphylococcus aureus [8]): inactive | CC50 [9]: > 44 µM | EC50 (Hepatitis C virus [10]): 40.2 µM | Activity (Escherichia coli [11]): inactive | IC50 [12]: > 20 µM | IC50 (A549): > 20 µM | EC50 (Hepatitis C virus [13]): 6.76 µM | Activity (Candida parapsilosis): inactive | Activity (Pichia kudriavzevii): inactive | IC50 (HCT-116 [14]): > 20 µM | Activity (Pseudomonas aeruginosa [15]): inactive | IC50 (HepG2): > 20 µM | IC50 (K562 [16]): > 20 µM | Activity (Enterococcus faecalis): inactive | Activity (Escherichia coli [17]): inactive

Cc1ncnc2c1c(-c1cccs1)cn2[C@@H]1O[C@H](CO)[C@@H](O)[C@H]1O
IC50 (BJ): > 100 µM | Activity (Staphylococcus aureus [1]): inactive | Activity [2]: inactive | Activity (Candida albicans): inactive | IC50 (CCRF-CEM): > 20 µM | IC50 (MRC5): > 100 µM | IC50 (HCT-116 [3]): > 20 µM | Activity (Pseudomonas aeruginosa [4]): inactive | IC50 (K562 [5]): > 20 µM | CC50 [6]: > 44 µM | Activity (Candida tropicalis): inactive | IC50 [7]: > 15 µM | IC50 (HL-60): 5.73 µM | Activity (Staphylococcus aureus [8]): inactive | CC50 [9]: > 44 µM | EC50 (Hepatitis C virus [10]): > 44 µM | Activity (Escherichia coli [11]): inactive | IC50 [12]: > 20 µM | IC50 (A549): > 20 µM | EC50 (Hepatitis C virus [13]): 6.67 µM | Activity (Candida parapsilosis): inactive | Activity (Pichia kudriavzevii): inactive | IC50 (HCT-116 [14]): > 20 µM | Activity (Pseudomonas aeruginosa [15]): inactive | IC50 (HepG2): > 15 µM | IC50 (K562 [16]): > 20 µM | Activity (Enterococcus faecalis): inactive | Activity (Escherichia coli [17]): inactive

Cc1nc(N)c2c(-c3cc4ccccc4o3)cn([C@@H]3O[C@H](CO)[C@@H](O)[C@H]3O)c2n1
IC50 (BJ): > 100 µM | Activity (Staphylococcus aureus [1]): inactive | Activity [2]: inactive | Activity (Candida albicans): inactive | IC50 (CCRF-CEM): > 20 µM | IC50 (MRC5): 91.8 µM | IC50 (HCT-116 [3]): > 20 µM | Activity (Pseudomonas aeruginosa [4]): inactive | IC50 (K562 [5]): 15.7 µM | CC50 [6]: 39.1 µM | Activity (Candida tropicalis): inactive | IC50 [7]: > 20 µM | IC50 (HL-60): > 20 µM | Activity (Staphylococcus aureus [8]): inactive | CC50 [9]: 39.2 µM | EC50 (Hepatitis C virus [10]): 18.2 µM | Activity (Escherichia coli [11]): inactive | IC50 [12]: 6.31 µM | IC50 (A549): > 20 µM | EC50 (Hepatitis C virus [13]): 6.14 µM | Activity (Candida parapsilosis): inactive | Activity (Pichia kudriavzevii): inactive | IC50 (HCT-116 [14]): 13.1 µM | Activity (Pseudomonas aeruginosa [15]): inactive | IC50 (HepG2): > 20 µM | IC50 (K562 [16]): 4.99 µM | Activity (Enterococcus faecalis): inactive | Activity (Escherichia coli [17]): inactive

O=c1[nH]cnc2c1c(-c1ccsc1)cn2[C@@H]1O[C@H](CO)[C@@H](O)[C@H]1O
IC50 (BJ): > 100 µM | Activity (Staphylococcus aureus [1]): inactive | Activity [2]: inactive | Activity (Candida albicans): inactive | IC50 (CCRF-CEM): 14.5 µM | IC50 (MRC5): > 100 µM | IC50 (HCT-116 [3]): > 20 µM | Activity (Pseudomonas aeruginosa [4]): inactive | IC50 (K562 [5]): > 20 µM | CC50 [6]: > 44 µM | Activity (Candida tropicalis): inactive | IC50 [7]: > 20 µM | IC50 (HL-60): 12 µM | Activity (Staphylococcus aureus [8]): inactive | CC50 [9]: > 44 µM | EC50 (Hepatitis C virus [10]): > 44 µM | Activity (Escherichia coli [11]): inactive | IC50 [12]: > 20 µM | IC50 (A549): > 20 µM | EC50 (Hepatitis C virus [13]): 14.3 µM | Activity (Candida parapsilosis): inactive | Activity (Pichia kudriavzevii): inactive | IC50 (HCT-116 [14]): > 20 µM | Activity (Pseudomonas aeruginosa [15]): inactive | IC50 (HepG2): > 15 µM | IC50 (K562 [16]): > 20 µM | Activity (Enterococcus faecalis): inactive | Activity (Escherichia coli [17]): inactive

CSc1ncnc2c1c(-c1ccoc1)cn2[C@@H]1O[C@H](CO)[C@@H](O)[C@H]1O
IC50 (BJ): 98.8 µM | Activity (Staphylococcus aureus [1]): inactive | Activity [2]: inactive | Activity (Candida albicans): inactive | IC50 (CCRF-CEM): 14.2 µM | IC50 (MRC5): > 100 µM | IC50 (HCT-116 [3]): 0.04 µM | Activity (Pseudomonas aeruginosa [4]): inactive | IC50 (K562 [5]): 0.06 µM | CC50 [6]: > 44 µM | Activity (Candida tropicalis): inactive | IC50 [7]: 5.39 µM | IC50 (HL-60): 0.36 µM | Activity (Staphylococcus aureus [8]): inactive | CC50 [9]: > 44 µM | EC50 (Hepatitis C virus [10]): > 44 µM | Activity (Escherichia coli [11]): inactive | IC50 [12]: > 20 µM | IC50 (A549): 0.28 µM | EC50 (Hepatitis C virus [13]): 4.72 µM | Activity (Candida parapsilosis): inactive | Activity (Pichia kudriavzevii): inactive | IC50 (HCT-116 [14]): 0.1 µM | Activity (Pseudomonas aeruginosa [15]): inactive | IC50 (HepG2): > 15 µM | IC50 (K562 [16]): 3.25 µM | Activity (Enterococcus faecalis): inactive | Activity (Escherichia coli [17]): inactive

Nc1nc2c(c(-c3ccsc3)cn2[C@@H]2O[C@H](CO)[C@@H](O)[C@H]2O)c(=O)[nH]1
IC50 (BJ): > 100 µM | Activity (Staphylococcus aureus [1]): inactive | Activity [2]: inactive | Activity (Candida albicans): inactive | IC50 (CCRF-CEM): > 20 µM | IC50 (MRC5): > 100 µM | IC50 (HCT-116 [3]): > 20 µM | Activity (Pseudomonas aeruginosa [4]): inactive | IC50 (K562 [5]): > 20 µM | CC50 [6]: > 44 µM | Activity (Candida tropicalis): inactive | IC50 [7]: > 20 µM | IC50 (HL-60): > 20 µM | Activity (Staphylococcus aureus [8]): inactive | CC50 [9]: > 44 µM | EC50 (Hepatitis C virus [10]): > 44 µM | Activity (Escherichia coli [11]): inactive | IC50 [12]: > 20 µM | IC50 (A549): > 20 µM | EC50 (Hepatitis C virus [13]): > 44 µM | Activity (Candida parapsilosis): inactive | Activity (Pichia kudriavzevii): inactive | IC50 (HCT-116 [14]): > 20 µM | Activity (Pseudomonas aeruginosa [15]): inactive | IC50 (HepG2): > 20 µM | IC50 (K562 [16]): 18.3 µM | Activity (Enterococcus faecalis): inactive | Activity (Escherichia coli [17]): inactive
